One test has as its target CDK8/Cyclin C (Homo sapiens, UniProt P49336). The test is described as follows: Inhibition of CDK8/cyclin C (unknown origin) using RBER-IRStide as substrate incubated for 60 mins in presence of [gamma33P]ATP by scintillation counting method. It is filed as protein-complex assay.
In a further test the test system is MV4-11. The test is described as follows: Growth inhibition of human MV4-11 cells after 72 hrs by resazurin staining based assay. In kind it is functional. The method, boiled down: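 MV4-11 leukaemia cells grown in medium with 10% FBS at 37 °C, 5% CO2. Growth was read by a 72-h resazurin viability assay. GI50 was obtained by nonlinear regression and reported as mean ± standard deviation of at least two replicates.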
Background: Alamar Blue is a resazurin reagent that responds to reducing activity.

Sequence of CDK8/Cyclin C (P49336 whole entry): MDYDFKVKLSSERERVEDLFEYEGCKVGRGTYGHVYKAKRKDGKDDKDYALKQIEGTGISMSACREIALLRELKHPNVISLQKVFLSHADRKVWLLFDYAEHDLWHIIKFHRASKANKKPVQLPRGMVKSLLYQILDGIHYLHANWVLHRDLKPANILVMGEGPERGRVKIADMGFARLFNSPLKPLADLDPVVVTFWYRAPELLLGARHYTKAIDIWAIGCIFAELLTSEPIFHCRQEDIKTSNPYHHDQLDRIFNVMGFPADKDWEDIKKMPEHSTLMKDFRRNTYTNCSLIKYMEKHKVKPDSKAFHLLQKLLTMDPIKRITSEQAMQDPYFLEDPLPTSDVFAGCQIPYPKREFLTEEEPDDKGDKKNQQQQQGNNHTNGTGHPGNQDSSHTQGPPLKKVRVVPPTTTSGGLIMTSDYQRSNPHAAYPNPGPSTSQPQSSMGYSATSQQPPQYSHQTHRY
Sequence of CDK8/Cyclin C (P24863 whole entry, further chain): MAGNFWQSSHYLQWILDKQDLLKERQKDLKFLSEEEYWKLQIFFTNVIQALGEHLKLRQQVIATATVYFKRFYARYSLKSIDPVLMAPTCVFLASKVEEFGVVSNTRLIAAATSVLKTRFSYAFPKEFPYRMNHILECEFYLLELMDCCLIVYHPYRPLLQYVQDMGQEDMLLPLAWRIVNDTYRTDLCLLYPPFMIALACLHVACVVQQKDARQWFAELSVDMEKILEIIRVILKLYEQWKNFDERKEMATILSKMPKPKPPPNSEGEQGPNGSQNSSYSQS

Broadly, the Ki is the equilibrium dissociation constant of an inhibitor or competing ligand from its target. Usually GI50 stands for the concentration giving 50% growth inhibition. A low value points to more potent growth inhibition. As to `O=C1NCCC12CCN(c1c(Cl)cncc1-c1c[nH]c3ccccc13)CC2`, the Ki on CDK8/Cyclin C came out at 56 nM. In addition, the GI50 in the test on MV4-11 amounted to 8770 nM.
Taken in the same sequence, the figures for `COc1ccc(-c2cncc(Cl)c2N2CCC3(CCNC3=O)CC2)c2ccccc12` were 26 nM and 33200 nM.
On to `O=C1NCCC12CCN(c1c(Cl)cncc1-c1csc3ccccc13)CC2`, for which, on CDK8/Cyclin C, the Ki was determined as 21 nM. This molecule also displayed a GI50 with MV4-11 of 350 nM.
Taken in the same sequence, the figures for `O=C1NCCC12CCN(c1c(Cl)cncc1-c1cccc3ccncc13)CC2` were 3140 nM and 64200 nM.
Taken in the same sequence, the figures for `Cn1cc(-c2ccc(-c3cncc(Cl)c3-n3ccc(C(N)=O)c3)cc2)cn1` were 1090 nM and 9580 nM.
On the same counts, the results for `O=C1NCCC12CCN(c1c(Cl)cncc1-c1ccnc3ccccc13)CC2` are 138 nM and 53500 nM.
In the case of `Cn1ncc2c(-c3cncc(Cl)c3N3CCC4(CCNC4=O)CC3)cccc21`, the Ki at CDK8/Cyclin C was found to be 458 nM. In addition, the GI50 in the test with MV4-11 was found to be 27700 nM.
On to `O=C1NCCC12CCN(c1c(Cl)cncc1-c1cnn(Cc3ccccc3)c1)CC2`, for which the Ki on CDK8/Cyclin C came to 346 nM. This molecule had a GI50 in the test on MV4-11 of 5340 nM.
For `Cn1ncc2cc(Nc3cncc(Cl)c3N3CCC4(CCNC4=O)CC3)ccc21`, the Ki on CDK8/Cyclin C was 670 nM. Moreover, growth with MV4-11 was halved (GI50) at 1710 nM.
On to `O=C1NCCC12CCN(c1c(Cl)cncc1-c1cccc3c1sc1ccccc13)CC2`, for which the Ki on CDK8/Cyclin C stood at 24 nM. This molecule also returned a GI50 in the test with MV4-11 of 6350 nM.
As to `O=C1NCCC12CCN(c1c(Cl)cncc1-c1cn(S(=O)(=O)c3ccccc3)c3ccccc13)CC2`, the Ki on CDK8/Cyclin C stood at 645 nM. This molecule also gave a GI50 in the test with MV4-11 of 28400 nM.
On the same counts, the results for `O=C1NCCC12CCN(c1c(Cl)cncc1-c1cn(S(=O)(=O)c3ccccc3)c3ncccc13)CC2` are 1300 nM and 40200 nM.
On the same counts, the results for `O=C1NCCC12CCN(c1c(Cl)cncc1-c1coc3ccccc13)CC2` are 48 nM and 29200 nM.
On the same counts, the results for `O=C1NCCC12CCN(c1c(Cl)cncc1-c1cccc3ncccc13)CC2` are 22 nM and 3650 nM.
In the case of `O=C1NCCC12CCN(c1c(Cl)cncc1-c1cccc3ccccc13)CC2`, the Ki at CDK8/Cyclin C was 16 nM. Moreover, the GI50 with MV4-11 is 820 nM.
Regarding `O=C1NCCC12CCN(c1c(Cl)cncc1-c1cccc3cnccc13)CC2`, the Ki on CDK8/Cyclin C amounted to 52 nM. For the same molecule, the GI50 with MV4-11 came to 62300 nM.
On the same counts, the results for `O=C1NCCC12CCN(c1c(Cl)cncc1-c1cncc3ccccc13)CC2` are 66 nM and 7550 nM.
On the same counts, the results for `O=C1NCCC12CCN(c1c(Cl)cncc1-c1cnn(-c3ccccc3)c1)CC2` are 42 nM and 840 nM.
With `O=C1NCCC12CCN(c1c(Cl)cncc1-c1cc3ccccc3[nH]1)CC2`, the Ki on CDK8/Cyclin C is 156 nM. Growth in the test on MV4-11 was halved (GI50) at 6840 nM.
Taken in the same sequence, the figures for `O=C1NCCC12CCN(c1c(Cl)cncc1-c1cccc3cccnc13)CC2` were 114 nM and 9150 nM.
Take `Cn1cc2c(-c3cncc(Cl)c3N3CCC4(CCNC4=O)CC3)cccc2n1`: the Ki on CDK8/Cyclin C came to 52 nM. In the test with MV4-11, this molecule returned a GI50 of 5260 nM.
Take `CC(C)(C)OC(=O)N1CCC(n2cc(-c3cncc(Cl)c3N3CCC4(CCNC4=O)CC3)cn2)CC1`: the Ki at CDK8/Cyclin C amounted to 700 nM. In addition, the GI50 with MV4-11 amounted to 12200 nM.
As for `Cn1c(-c2cncc(Cl)c2N2CCC3(CCNC3=O)CC2)cc2ccccc21`, the Ki on CDK8/Cyclin C stood at 79 nM. The molecule also registered a GI50 with MV4-11 of 10100 nM.
On the same counts, the results for `CNC(=O)c1ccn(-c2c(Cl)cncc2-c2ccc(-c3cnn(C)c3)cc2)c1` are 2030 nM and 35000 nM.
Taken in the same sequence, the figures for `O=C1NCCC12CCN(c1c(Cl)cncc1-c1c[nH]c3ncccc13)CC2` were 50 nM and 7820 nM.
As to `Cc1ccc(-c2cncc(Cl)c2N2CCC3(CCNC3=O)CC2)c2ccccc12`, the Ki on CDK8/Cyclin C was found to be 22 nM. In addition, the GI50 in the test with MV4-11 was found to be 710 nM.
`O=C1NCCC12CCN(c1c(Cl)cncc1-c1cccc3c1oc1ccccc13)CC2`: the Ki at CDK8/Cyclin C came out at 16 nM. The molecule further had a GI50 in the test with MV4-11 of 6680 nM.
As to `Cn1cc(-c2ccc(-c3cncc(Cl)c3-n3ccc(C(=O)O)c3)cc2)cn1`, at CDK8/Cyclin C, the Ki turned out to be 4190 nM. The molecule further yielded a GI50 in the test with MV4-11 of 87100 nM.
On the same counts, the results for `O=C1NCCC12CCN(c1c(Cl)cncc1-c1cccc3[nH]ccc13)CC2` are 19 nM and 1910 nM.
On the same counts, the results for `O=C1NCCC12CCN(c1c(Cl)cncc1-c1cn(Cc3ccccc3)c3ncccc13)CC2` are 58 nM and 30600 nM.
